In ChEMBL document CHEMBL1255376, “Comparative surveillance study of telavancin activity against recently collected gram-positive clinical isolates from across the United States” (2008):
≈ marks a conversion by molar mass, not a printed value.

Assays:
Format in all cases: functional
Streptococcus oralis = experiment: Antibacterial activity against Streptococcus oralis clinical isolate by broth microdilution method
Outline: (§1)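 MIC by CLSI broth microdilution in frozen microtiter trays holding serial dilutions of each agent, prepared from standard laboratory powders. E. faecalis ATCC 29212 and ATCC 51299, S. aureus ATCC 29213 and S. pneumoniae ATCC 49619 run in parallel as quality-control strains. Comparator susceptibility interpreted with CLSI breakpoints.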

[1] = Antibacterial activity against Streptococcus sp. Group C clinical isolate by broth microdilution method; outline: as §1
Streptococcus sanguinis = experiment: Antibacterial activity against Streptococcus sanguinis clinical isolate by broth microdilution method; outline: as §1
Streptococcus pneumoniae = experiment: Antibacterial activity against penicillin susceptible Streptococcus pneumoniae clinical isolate by broth microdilution method
Outline: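 MICs by CLSI broth microdilution in frozen trays pre-loaded with serial dilutions of each agent. Quality-control strains run in parallel: E. faecalis ATCC 29212 and ATCC 51299, S. aureus ATCC 29213, S. pneumoniae ATCC 49619. Comparator susceptibility categories follow CLSI breakpoints. Methicillin resistance in staphylococci assigned from the oxacillin MIC.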

Streptococcus pyogenes = experiment: Antibacterial activity against Streptococcus pyogenes clinical isolate by broth microdilution method; outline: as §1
[2] = test system: Streptococcus intermedius; experiment: Antibacterial activity against Streptococcus intermedius clinical isolate by broth microdilution method; outline: as §1
[3] = Antibacterial activity against Streptococcus sp. Group G clinical isolate by broth microdilution method; outline: as §1
Streptococcus agalactiae = experiment: Antibacterial activity against Streptococcus agalactiae clinical isolate by broth microdilution method; outline: as §1
[4] = test system: Streptococcus constellatus; experiment: Antibacterial activity against Streptococcus constellatus clinical isolate by broth microdilution method; outline: as §1
Streptococcus mitis = experiment: Antibacterial activity against Streptococcus mitis clinical isolate by broth microdilution method; outline: as §1
Streptococcus sp. [5] = experiment: Antibacterial activity against Streptococcus sp. Group F clinical isolate by broth microdilution method
Outline: (§2)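 MIC by CLSI broth microdilution in frozen microtiter trays holding serial dilutions of each agent, prepared from standard laboratory powders. Comparator susceptibility interpreted with CLSI breakpoints.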

Streptococcus sp. [6] = experiment: Antibacterial activity against Streptococcus sp. clinical isolate by broth microdilution method; outline: as §2
Streptococcus equinus = experiment: Antibacterial activity against Streptococcus bovis clinical isolate by broth microdilution method; outline: as §1

CC1(C)S[C@@H]2[C@H](NC(=O)Cc3ccccc3)C(=O)N2[C@H]1C(=O)O [PENICILLIN G]
MIC (Streptococcus oralis): ≤ 0.06 µg/mL | MIC50 (Streptococcus oralis): ≤ 0.06 µg/mL | MIC90 (Streptococcus oralis): 1 µg/mL (≈ 2.99 µM) | MIC [1]: ≤ 0.06 µg/mL | MIC50 [1]: ≤ 0.06 µg/mL | MIC90 [1]: ≤ 0.06 µg/mL | MIC (Streptococcus sanguinis): ≤ 0.06 µg/mL | MIC50 (Streptococcus sanguinis): ≤ 0.06 µg/mL | MIC90 (Streptococcus sanguinis): 1 µg/mL (≈ 2.99 µM) | MIC (Streptococcus pneumoniae): ≤ 0.06 µg/mL | MIC50 (Streptococcus pneumoniae): ≤ 0.06 µg/mL | MIC90 (Streptococcus pneumoniae): ≤ 0.06 µg/mL | MIC (Streptococcus pyogenes): ≤ 0.06 µg/mL | MIC50 (Streptococcus pyogenes): ≤ 0.06 µg/mL | MIC90 (Streptococcus pyogenes): ≤ 0.06 µg/mL | MIC [2]: ≤ 0.06 µg/mL | MIC50 [2]: ≤ 0.06 µg/mL | MIC90 [2]: 1 µg/mL (≈ 2.99 µM) | MIC [3]: ≤ 0.06 µg/mL | MIC50 [3]: ≤ 0.06 µg/mL | MIC90 [3]: ≤ 0.06 µg/mL | MIC (Streptococcus agalactiae): ≤ 0.06 µg/mL | MIC50 (Streptococcus agalactiae): ≤ 0.06 µg/mL | MIC90 (Streptococcus agalactiae): ≤ 0.06 µg/mL | MIC [4]: ≤ 0.06 µg/mL | MIC50 [4]: ≤ 0.06 µg/mL | MIC90 [4]: 1 µg/mL (≈ 2.99 µM) | MIC (Streptococcus mitis): ≤ 0.06 µg/mL | MIC50 (Streptococcus mitis): ≤ 0.06 µg/mL | MIC90 (Streptococcus mitis): 1 µg/mL (≈ 2.99 µM) | MIC (Streptococcus sp. [5]): ≤ 0.06 µg/mL | MIC50 (Streptococcus sp. [5]): ≤ 0.06 µg/mL | MIC90 (Streptococcus sp. [5]): ≤ 0.06 µg/mL | MIC (Streptococcus sp. [6]): ≤ 0.06 µg/mL | MIC50 (Streptococcus sp. [6]): ≤ 0.06 µg/mL | MIC90 (Streptococcus sp. [6]): 1 µg/mL (≈ 2.99 µM) | MIC (Streptococcus equinus): ≤ 0.06 µg/mL | MIC50 (Streptococcus equinus): ≤ 0.06 µg/mL | MIC90 (Streptococcus equinus): 1 µg/mL (≈ 2.99 µM)
